Reference: ChEMBL document CHEMBL3994609, “Model-Based Discovery of Synthetic Agonists for the Zn2+-Sensing G-Protein-Coupled Receptor 39 (GPR39) Reveals Novel Biological Functions” (J Med Chem, 2017)
Converted amounts (≈) assume the structure as drawn. The source made the active and inactive calls. The rule behind the calls is not given here.

What was measured:
[1] = target: T1, G-protein coupled receptor 39 (Homo sapiens, UniProt O43194); assay: Agonist activity at human GPR39 expressed in HEK293 cells co-expressing Galphaq assessed as myo-[2-3H]inositol phosphate accumulation measured after 75 mins by scintillation proximity assay; type: functional, cell-based
T1 sequence (O43194 whole entry): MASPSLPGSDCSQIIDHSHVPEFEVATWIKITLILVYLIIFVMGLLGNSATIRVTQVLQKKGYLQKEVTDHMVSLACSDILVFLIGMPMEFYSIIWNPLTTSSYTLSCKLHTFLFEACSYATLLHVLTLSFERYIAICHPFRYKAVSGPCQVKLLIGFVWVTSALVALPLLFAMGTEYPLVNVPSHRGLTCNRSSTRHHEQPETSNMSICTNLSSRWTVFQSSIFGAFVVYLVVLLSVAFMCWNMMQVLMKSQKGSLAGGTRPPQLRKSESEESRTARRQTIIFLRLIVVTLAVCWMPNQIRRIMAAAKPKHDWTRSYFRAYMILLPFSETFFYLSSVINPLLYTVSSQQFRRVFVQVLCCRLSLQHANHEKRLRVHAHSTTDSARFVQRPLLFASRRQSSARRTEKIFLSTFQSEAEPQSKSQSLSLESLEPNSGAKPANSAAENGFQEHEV

[2] = target: T1, G-protein coupled receptor 39; assay: Agonist activity at human GPR39 expressed in HEK293 cells co-expressing Galphaq assessed as myo-[2-3H]inositol phosphate accumulation in presence of 10 uM Zn2+ measured after 75 mins by scintillation proximity assay; type: functional, cell-based
[3] = target: T2, G-protein coupled receptor 39 (Mus musculus, UniProt Q5U431); assay: Agonist activity at mouse GPR39 expressed in HEK293 cells co-expressing Galphaq assessed as myo-[2-3H]inositol phosphate accumulation measured after 75 mins by scintillation proximity assay; type: functional, cell-based
T2 sequence (Q5U431 whole entry): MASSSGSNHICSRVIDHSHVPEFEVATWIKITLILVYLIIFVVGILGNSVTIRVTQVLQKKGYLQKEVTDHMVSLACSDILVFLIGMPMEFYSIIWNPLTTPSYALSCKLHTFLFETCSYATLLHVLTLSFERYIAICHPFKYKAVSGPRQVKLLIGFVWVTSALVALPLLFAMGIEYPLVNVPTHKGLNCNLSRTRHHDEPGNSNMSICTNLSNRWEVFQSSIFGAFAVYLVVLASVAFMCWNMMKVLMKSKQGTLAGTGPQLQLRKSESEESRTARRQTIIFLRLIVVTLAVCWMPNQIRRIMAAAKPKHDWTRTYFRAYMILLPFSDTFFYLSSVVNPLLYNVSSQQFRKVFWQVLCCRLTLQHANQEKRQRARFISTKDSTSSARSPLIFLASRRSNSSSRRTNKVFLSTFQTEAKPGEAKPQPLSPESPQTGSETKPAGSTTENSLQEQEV

[4] = target: Motilin receptor (Homo sapiens) (UniProt O43193); assay: Agonist activity at human motilin receptor (412 residues) assessed as myo-[2-3H]inositol phosphate accumulation measured after 75 mins by scintillation proximity assay; type: functional
[5] = Apparent permeability from apical to basolateral side in human Caco2 cells by LC-MS/MS analysis; type: ADME, cell-based; details: Caco-2
[6] = target: Growth hormone secretagogue receptor type 1 (Homo sapiens) (UniProt Q92847); assay: Agonist activity at human ghrelin receptor ([…]) assessed as myo-[2-3H]inositol phosphate accumulation in presence of 10 uM Zn2+ measured after 75 mins by scintillation proximity assay; type: functional
[7] = target: Motilin receptor (Homo sapiens) (UniProt O43193); assay: Agonist activity at human motilin receptor (412 residues) assessed as myo-[2-3H]inositol phosphate accumulation in presence of 10 uM Zn2+ measured after 75 mins by scintillation proximity assay; type: functional
[8] = target: C-C chemokine receptor type 5 (Macaca mulatta) (UniProt P61813); assay: Agonist activity at full length monkey CCR5 assessed as myo-[2-3H]inositol phosphate accumulation in presence of 10 uM Zn2+ measured after 75 mins by scintillation proximity assay; type: functional
[9] = target: T3, G-protein coupled receptor 39 (Mus musculus) (UniProt Q5U431); assay: Agonist activity at GPR39 in primary gastric mucosal cells isolated from C57BL/6 mouse assessed as inhibition of isoproterenol-induced ghrelin secretion at 1 uM in presence of 10 uM of Zn2+ and somatostatin receptor antagonist BIM-23627 measured after 4 hrs by ELISA
T3 sequence (whole entry): T2 sequence (Q5U431 whole entry)
Method in brief: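 Primary gastric mucosal cell cultures from mice, incubated the day after preparation with ligands at 1 μM with 10 μM Zn2+ (with or without a somatostatin receptor antagonist) in triplicate for 4 h. Acyl-ghrelin in supernatant measured by ELISA, expressed as percent of medium-alone cells; n=5–7; unpaired t-test with Welch's correction versus vehicle.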

[10] = Aqueous solubility of the compound in phosphate buffered saline at pH 7.0 at 10 mM by turbidimetric method
[11] = target: T3, G-protein coupled receptor 39 (Mus musculus); assay: Agonist activity at GPR39 in primary gastric mucosal cells isolated from C57BL/6 mouse assessed as inhibition of basal ghrelin secretion at 1 uM in presence of 10 uM of Zn2+ measured after 4 hrs by ELISA relative to basal level

Sequence of Motilin receptor (Homo sapiens) (O43193 whole entry): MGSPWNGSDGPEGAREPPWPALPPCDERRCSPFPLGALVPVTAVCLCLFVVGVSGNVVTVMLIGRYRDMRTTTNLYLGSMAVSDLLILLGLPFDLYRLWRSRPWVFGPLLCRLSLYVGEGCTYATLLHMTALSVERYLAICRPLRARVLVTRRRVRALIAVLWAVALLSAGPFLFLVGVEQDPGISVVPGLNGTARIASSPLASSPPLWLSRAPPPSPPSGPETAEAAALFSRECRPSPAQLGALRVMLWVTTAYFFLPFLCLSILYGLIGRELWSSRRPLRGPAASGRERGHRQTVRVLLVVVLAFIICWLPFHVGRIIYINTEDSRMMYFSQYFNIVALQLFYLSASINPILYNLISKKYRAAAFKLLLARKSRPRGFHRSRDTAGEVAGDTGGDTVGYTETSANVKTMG
Sequence of Growth hormone secretagogue receptor type 1 (Homo sapiens) (Q92847 whole entry): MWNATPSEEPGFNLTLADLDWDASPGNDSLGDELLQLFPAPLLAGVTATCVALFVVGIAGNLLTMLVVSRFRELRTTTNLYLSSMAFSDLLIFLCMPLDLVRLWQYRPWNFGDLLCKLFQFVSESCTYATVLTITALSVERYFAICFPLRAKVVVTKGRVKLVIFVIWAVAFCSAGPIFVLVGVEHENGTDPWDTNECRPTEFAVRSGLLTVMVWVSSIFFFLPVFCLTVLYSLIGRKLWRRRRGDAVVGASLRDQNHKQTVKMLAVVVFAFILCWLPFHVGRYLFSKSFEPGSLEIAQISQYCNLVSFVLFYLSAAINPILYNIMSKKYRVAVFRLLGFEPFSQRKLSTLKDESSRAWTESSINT

## Cc1nn(-c2ncnc3nc[nH]c23)c2c1C(c1ccc(F)cc1Cl)CC(=O)N2 (stereo unspecified)
[1]
  EC50: 280 nM
[2]
  EC50: 9 nM
[3]
  EC50: 180 nM
[4]
  Activity: inactive
[5]
  Papp A→B: 25 ×10⁻⁶ cm/s
[6]
  Activity: inactive
[7]
  Activity: inactive
[8]
  Activity: inactive
[9]
  inhibition: inactive
[10]
  solubility kinetic at 10000 µM: 65 µM (≈ 25.9 µg/mL)
[11]
  inhibition: 79%
